Assay results: PMC3204583 (Journal of medicinal chemistry, 2010)

Experiments:
[1] = system: peptidylglutamyl peptide hydrolyzing-like (PGPH-like) activity of proteasomes isolated from LCLs; assay: Proteasome PGPH-like activity, fluorogenic substrate Ac-YVAD-AMC; assay type: biochemical; details: for inhibition of PGPH-like activity of 20S proteasome: 10 µM compound; for IC50: read-out: Isolated enzyme IC50(µM) PGPH-like, proteasomes isolated from LCLs, average of three independent determinations
Summary of the method: (§1)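 Proteasomes came from lymphoblastoid cells lysed by glass-bead vortexing in Tris pH 7.5, MgCl2, DTT, ATP and sucrose buffer. They were semipurified by centrifugation and 100,000g ultracentrifugation. Preparations were pretreated with test compound for 30 min at 37°C, then assayed 45 min at 37°C with Suc-LLVY-AMC (CT-like), Boc-LRR-AMC (T-like) or Ac-YVAD-AMC (PGPH/caspase-like). Reactions were SDS-quenched and read at ex 380/em 440 nm. Results are % inhibition versus untreated; IC50 is the mean of three determinations.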

[2] = system: chymotrypsin-like (CT-like) activity of proteasomes isolated from LCLs; assay: Proteasome chymotrypsin-like activity, fluorogenic substrate Suc-LLVY-AMC; assay type: biochemical; details: 10 µM compound
Summary of the method: as §1

[3] = system: trypsin-like (T-like) activity of proteasomes isolated from LCLs; assay: Proteasome trypsin-like activity, fluorogenic substrate Boc-LRR-AMC; assay type: biochemical; details: 10 µM compound
Summary of the method: as §1

[4] = system: poly-ubiquitinated proteins in HeLa cervical cancer cells; assay: Immunoblot analysis of poly-ubiquitinated proteins in HeLa cells; assay type: cell-based, human; details: eight hours treatment
Summary of the method: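 HeLa cells were grown in DMEM with 10% FBS, penicillin and streptomycin at 5% CO2, then treated for 8 h with or without test compound at several concentrations. Bortezomib served as the positive control. Poly-ubiquitinated proteins were detected by immunoblot, with β-actin as the loading control.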

[5] = system: Ub-FL reporter in HeLa cervical cancer cells; assay: Ubiquitin-Firefly luciferase; assay type: cell-based, human; details: combination of Bortezomib (5nM) and compound 2 (1µM)
Summary of the method: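 HeLa cells were transfected with either the Ub-FL reporter (four ubiquitin G76V copies fused N-terminal to firefly luciferase) or the CMV-FL control. They were replated 24 h later at 1×10^4 cells/well and left 18 h to attach. Cells then received bortezomib 5 nM, test compound 1 µM, or both for 6 h. Lysate luciferase was read as RLU, given as % of control, from three independent experiments with SE.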

[6] = biological target: Cathepsin D (Homo sapiens, UniProt P07339); assay: Residual Cathepsin D activity in HeLa cells; assay type: cell-based; details: concentrations up to 50 µM
[7] = system: HeLa cervical cancer cells; assay: Cellular morphology by phase contrast microscopy; assay type: cell-based, human; details: combination of Bortezomib (5nM)+compound 2 (1 µM), 48 hours
[8] = system: Calpain; assay: Residual Calpain activity in HeLa cells; assay type: cell-based, human; details: concentrations up to 50 µM
[9] = system: ME180 cervical cancer cells (HPV58+); assay: XTT cell viability assay, ME180; assay type: cell-based, human; details: 48 hours
[10] = system: HeLa cells; assay: Washout experiment, residual cell viability; assay type: cell-based, human; details: HeLa cells briefly treated
Summary of the method: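 HeLa cells grown in DMEM with 10% FBS, penicillin/streptomycin, 5% CO2. Cells were briefly exposed to the test compound or bortezomib (reversible-inhibitor reference), then washed out; non-washout cultures served as comparison. Viability was read by XTT: seeded at 1,000 cells/well, 4 h with XTT labeling mixture, absorbance at 450 nm. Run in triplicate, mean ± SE.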

[11] = system: primary human Keratinocytes; assay: XTT cell viability assay, primary Keratinocytes; assay type: cell-based; details: 48 hours
[12] = system: SiHa cervical cancer cells (HPV16+); assay: XTT cell viability assay, SiHa; assay type: cell-based, human; details: 48 hours
[13] = system: HeLa cervical cancer cells; assay: Combination with Bortezomib, XTT viability, isobologram / combination index; assay type: cell-based, human

Cathepsin D, sequence (P07339 65-412): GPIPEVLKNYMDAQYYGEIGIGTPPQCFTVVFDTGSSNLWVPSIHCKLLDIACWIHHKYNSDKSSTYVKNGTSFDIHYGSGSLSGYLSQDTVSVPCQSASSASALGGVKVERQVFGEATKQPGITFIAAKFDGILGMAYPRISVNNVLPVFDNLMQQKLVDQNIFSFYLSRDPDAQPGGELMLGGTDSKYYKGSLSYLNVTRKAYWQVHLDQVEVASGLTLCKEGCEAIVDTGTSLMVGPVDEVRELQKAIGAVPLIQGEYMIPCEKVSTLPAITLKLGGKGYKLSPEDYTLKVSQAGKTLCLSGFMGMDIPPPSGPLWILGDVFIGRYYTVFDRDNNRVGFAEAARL

Row | IC50 [1] | Compound | inhibition of PGPH-like activity of 20S proteasome [1] | inhibition of chymotrypsin-like (CT-like) activity of 20S proteasome [2] | inhibition of trypsin-like (T-like) activity of 20S proteasome [3] | levels of poly-ubiquitinated proteins [4] | cell viability after washout compared to non-washout cultures [10] | further results
1 | > 10 µM | O=C1/C(=C/c2ccc(Cl)c(Cl)c2)CN(C(=O)N[C@@H](Cc2ccc(O)cc2)C(=O)O)C/C1=C\c1ccc(Cl)c(Cl)c1 [Compound 3] | partial inhibition | partial inhibition | partial inhibition | – | – | –
2 | > 10 µM | CC(C)C[C@H](NC(=O)N1C/C(=C\c2ccc(Cl)c(Cl)c2)C(=O)/C(=C/c2ccc(Cl)c(Cl)c2)C1)C(=O)O [Compound 4] | partial inhibition | partial inhibition | partial inhibition | – | – | –

The remaining lines, values behind:

Row | Compound | IC50 [1] | inhibition of PGPH-like activity of 20S proteasome [1] | inhibition of chymotrypsin-like (CT-like) activity of 20S proteasome [2] | inhibition of trypsin-like (T-like) activity of 20S proteasome [3] | levels of poly-ubiquitinated proteins [4] | cell viability after washout compared to non-washout cultures [10] | further results
3 | O=C(O)CC[C@H](NC(=O)N1C/C(=C\c2ccc(Cl)c(Cl)c2)C(=O)/C(=C/c2ccc(Cl)c(Cl)c2)C1)C(=O)O [Compound 5] | – | – | – | – | no changes | – | –
4 | O=C1/C(=C/c2ccc(Cl)c(Cl)c2)CN(C(=O)N[C@@H](Cc2ccccc2)C(=O)O)C/C1=C\c1ccc(Cl)c(Cl)c1 [Compound 2] | – | nearly fully abrogated | nearly fully abrogated | nearly fully abrogated | – | partial recovery in cell viability | stabilization of the Ub-FL degron compared to single agents alone [5]: significantly enhance the stabilization; inhibitory capacity toward Cathepsin D activity [6]: no inhibitory capacity; morphological changes compared to single treatment alone [7]: greater apoptotis-associated morphological changes; inhibitory capacity toward Calpain activity [8]: no inhibitory capacity; effect on viability of ME180 [9]: dose-dependent drop; effect on viability of primary human Keratinocytes [11]: minimal effects; effect on viability of SiHa [12]: dose-dependent drop; Combination Index (CI) ([13]; Bortezomib 3.95 nmol/L / compound 2 2.5 mM/L): 0.6; Combination Index (CI) ([13]; Bortezomib 6.125 nmol/L / compound 2 1.64 mM/L): 0.6; Combination Index (CI) ([13]; Bortezomib 7.5 nmol/L / compound 2 1.06 mM/L): 0.59; interaction of the combination with Bortezomib by isobologram analysis ([13]; checker board dilution series, XTT): highly synergistic
5 | CC(C)C[C@H](NC(=O)[C@H](Cc1ccccc1)NC(=O)c1cnccn1)B(O)O [Bortezomib, reference compound] | – | – | – | – | increase | partial recovery in cell viability | –
